One compound from ChEMBL document CHEMBL4257441, “Protection effect of intracellular melanin from Lachnum YM156 and Haikunshenxi capsule combination on adenine-induced chronic renal failure in mice” (Medchemcomm, 2017) can be followed below.

SMILES strings stand for the structures. Activity calls are given as the source filed them. The calls are words filed in the database; no cut-off is given here.

For experiment [1], the system named is Mus musculus. The experiment can be described thus: Protective effect against adenine-induced chronic renal failure in Kunming mouse assessed as nephridial CAT levels at 100 mg/kg, ig qd administered for 4 successive weeks with haikunshenxi capsule by visible spectrometry method (reference value: 44.13 +/- 1.25 U/mg). The class given is functional.
For experiment [2], the system named is Mus musculus. The experiment can be described thus: Protective effect against adenine-induced chronic renal failure in Kunming mouse assessed as reduction in number of adenine crystals at 200 mg/kg, ig qd administered for 4 successive weeks with haikunshenxi capsule by haematoxylin and eosin dye-based optical microscopic method. The class given is functional, organism-based. Summed up: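 Kidneys were taken from male Kunming mice given an adenine diet plus oral melanin (100 or 200 mg kg–1), with or without Haikunshenxi capsule, ten per group. Histological sections were examined at 400× for glomeruli, tubules, adenine crystals, tubular atrophy and interstitial fibrosis.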

Experiment [3] deals with Mus musculus. The experiment can be described thus: Protective effect against adenine-induced chronic renal failure in Kunming mouse assessed as nephridial SOD levels at 200 mg/kg, ig qd administered for 4 successive weeks by hydroxylamine method (reference value: 30.45 +/- 1.12 U/mg). Format: functional.
Experiment [4] has as its system Mus musculus. The experiment can be described thus: Protective effect against adenine-induced chronic renal failure in Kunming mouse assessed as nephridial SOD levels at 100 mg/kg, ig qd administered for 4 successive weeks with haikunshenxi capsule by hydroxylamine method (reference value: 30.45 +/- 1.12 U/mg). The class given is functional.
Experiment [5] has as its system Mus musculus. Put plainly: Protective effect against adenine-induced chronic renal failure in ig dosed Kunming mouse assessed as increase in nephridial GSH levels administered as qd for 4 successive weeks with haikunshenxi capsule by colorimetric method. The class given is functional, organism-based. Summed up:
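Male Kunming mice (20 ± 5 g) given dietary adenine to induce CRF, then dosed orally at 100 or 200 mg kg–1, with or without Haikunshenxi capsule; n = 10 per group. Kidney homogenate assayed for SOD and CAT (U mg–1 protein), GSH-Px (U L–1), GSH (mg g–1 protein) and MDA (nmol mL–1).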

The test system of experiment [6] is Mus musculus. The experiment can be described thus: Protective effect against adenine-induced chronic renal failure in Kunming mouse assessed as nephridial iNOS levels at 100 mg/kg, ig qd administered for 4 successive weeks with haikunshenxi capsule (reference value: 1.98 +/- 0.12 U/mg). Format: functional.
Experiment [7] deals with Mus musculus. The experiment can be described thus: Protective effect against adenine-induced chronic renal failure in Kunming mouse assessed as nephridial IL-1beta levels at 200 mg/kg, ig qd administered for 4 successive weeks with haikunshenxi capsule (reference value: 18.34 +/- 0.25 pg/ml). Format: functional.
Experiment [8] concerns Mus musculus. The experiment can be described thus: Protective effect against adenine-induced chronic renal failure in Kunming mouse assessed as nephridial iNOS levels at 200 mg/kg, ig qd administered for 4 successive weeks with haikunshenxi capsule (reference value: 1.98 +/- 0.12 U/mg). Format: functional.
For experiment [9], the system named is Mus musculus. The experiment can be described thus: Protective effect against adenine-induced chronic renal failure in Kunming mouse assessed as nephridial TNF-alpha levels at 100 mg/kg, ig qd administered for 4 successive weeks with haikunshenxi capsule (reference value: 250.15 +/- 8.10 pg/ml). The class given is functional.
For experiment [10], the system named is Mus musculus. The experiment can be described thus: Protective effect against adenine-induced chronic renal failure in Kunming mouse assessed as weight growth rate at 200 mg/kg, ig qd administered for 4 successive weeks measured 24 hrs post last dose (reference value: 32.42 +/- 1.43%). The class given is functional. The essentials:
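Male Kunming mice (20 ± 5 g) kept on a 12 h light/dark cycle at 18–20 °C on a standard diet. CRF induced by chronic dietary adenine. Test material given orally at 100 or 200 mg kg–1, alone or with Haikunshenxi capsule, alongside normal, model and capsule-only groups; ten mice per group. Weight growth rate recorded in %, kidney index in mg g–1.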

Take `Cc1c(=O)c(=O)c2c3c[nH]c4c(C)c(=O)c(=O)c(c5c[nH]c1c52)c43`: the Activity with Mus musculus [1] is 74.25 U/mg; in the experiment with Mus musculus [3], 38.25 U/mg; in the experiment on Mus musculus [4] it was 46.52 U/mg; with Mus musculus [5], “Dose-dependent effect”; in the experiment with Mus musculus [6], 0.79 U/mg; in the experiment on Mus musculus [7], 13.81 pg/mL. Also, the Activity was 0.68 U/mg with Mus musculus [8], 98.13 pg/mL in the experiment on Mus musculus [9] and 52.68% in the experiment with Mus musculus [10]. For the same compound, the result with Mus musculus [2] was Active.
